Results gathered from unrelated publications.
Protocols differ between the studies behind these lines.
Target: Serine/threonine-protein kinase MAK (MAK, Homo sapiens, UniProt P20794)
Residues used in one study (P20794 1-623): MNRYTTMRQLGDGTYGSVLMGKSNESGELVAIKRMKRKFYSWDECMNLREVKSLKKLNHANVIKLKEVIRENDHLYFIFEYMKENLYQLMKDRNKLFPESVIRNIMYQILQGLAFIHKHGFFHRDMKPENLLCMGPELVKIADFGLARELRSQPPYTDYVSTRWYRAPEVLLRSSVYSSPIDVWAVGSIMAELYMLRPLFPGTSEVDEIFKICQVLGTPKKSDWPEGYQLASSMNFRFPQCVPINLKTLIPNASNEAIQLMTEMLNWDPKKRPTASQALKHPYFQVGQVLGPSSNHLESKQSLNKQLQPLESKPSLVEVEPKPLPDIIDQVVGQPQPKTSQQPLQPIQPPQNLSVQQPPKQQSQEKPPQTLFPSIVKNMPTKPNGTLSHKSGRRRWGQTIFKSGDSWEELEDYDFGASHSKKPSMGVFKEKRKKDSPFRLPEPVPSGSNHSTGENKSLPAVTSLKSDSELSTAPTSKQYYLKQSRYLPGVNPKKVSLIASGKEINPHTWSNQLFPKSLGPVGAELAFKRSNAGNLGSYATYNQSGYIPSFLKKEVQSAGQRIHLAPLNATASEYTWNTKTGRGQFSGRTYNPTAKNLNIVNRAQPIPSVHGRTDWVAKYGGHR

| Compound | assay | setting | remaining binding [%] |
| --- | --- | --- | --- |
| COc1ncc2cc3ccccc3nc2c1C#N | binding, competition with immobilised ligand | 5 µM | 87 |
| COc1cnc(Nc2cccc(S(N)(=O)=O)c2)nc1N1CCN(c2ccccc2)CC1 | binding, competition with immobilised ligand | 1 µM | 100 |
| NS(=O)(=O)c1cc(NC(=O)Cc2ccccc2)ccc1Oc1cccc(Cl)c1 | cell-free assay, competition with immobilised ligand | 1 µM | 100 |
| COc1cnc(Nc2cccc(S(N)(=O)=O)c2)nc1N1CCN(c2ccccc2)C(=O)C1 | binding, competition with immobilised ligand | 1 µM | 96 |
| CN(C)c1nccc(-c2cnn3ncccc23)n1 | binding | 1 µM | 100 |
| O=C(Nc1cnc(Oc2ccc(F)cc2)nc1)N1CCc2ncccc2[C@@H]1c1ccc(F)cc1 | cell-free assay, competition with immobilised ligand | 1 µM | 100 |
| F[C@@H]1CCN(c2nccc(-c3cnn4ncccc34)n2)C1 | binding | 1 µM | 86 |
| Cc1cnc(Nc2ccc(C(=O)N3CCC(N4CCCC4)CC3)cc2)nc1-c1cc2ccccc2s1 | binding, competition with immobilised ligand | 1 µM | 100 |
| O=C(O)[C@H]1[C@H](Cn2nnc3ccccc3c2=O)CC[C@@H]1C(=O)c1ccc(OCCC2CCOCC2)cc1 | binding, competition with immobilised ligand | 1 µM | 95 |
| Nc1ncc2c(n1)-c1c([nH]c3ccc(C#CC4CC4)cc13)CCCC2 | binding, competition with immobilised ligand | 1 µM | 100 |
| C[C@@H](c1cccc(C#N)c1)n1cc(Cl)cc(C(N)=O)c1=N | binding, competition with immobilised ligand | 1 µM | 94 |
| O=C(NCCCN1CCOCC1)c1ccc(Nc2nccc(-c3cc4ccccc4s3)n2)cc1 | binding, competition with immobilised ligand | 1 µM | 100 |
| O=C(N1CCS(=O)(=O)CC1)N1C[C@H](c2ccc(OC(F)(F)F)cc2)C[C@H](c2nc(C3CC3)no2)C1 | binding, competition with immobilised ligand | 1 µM | 100 |
| O=C(c1ccc(Nc2ncc(Cl)c(-c3cc4ccccc4s3)n2)cc1)N1CCC(N2CCCC2)CC1 | binding, competition with immobilised ligand | 1 µM | 100 |
| N[C@@H]1CCN(c2nccc(-c3cnn4ncccc34)n2)C1 | binding | 1 µM | 100 |
| O=C(NCC1CCOCC1)c1n[nH]cc1NC(=O)c1c(F)cccc1F | binding, competition with immobilised ligand | 1 µM | 56 |
| C[C@H]1CCN(c2nccc(-c3cnn4ncccc34)n2)C1 | binding | 1 µM | 66 |
| CCC(=O)N[C@H]1CC[C@@H](C(=O)N(C)c2ccc(-c3nc4ccccc4o3)cc2)C1 | cell-free assay, competition with immobilised ligand | 1 µM | 85 |
| Cc1cnn2ncc(-c3ccnc(N(C)C)n3)c2c1 | binding | 1 µM | 46 |
| CS(=O)(=O)N1CCCC(NC(=O)[C@H](CCC2CCCCC2)NC(=O)c2ccc(CNC(=O)c3cnc4ccccn34)cc2)C1 (stereo partly shown) | cell-free assay, competition with immobilised ligand | 0.1 µM | 100 |
| CN(CCCC(F)(F)F)c1nccc(-c2cnn3ncccc23)n1 | binding | 1 µM | 100 |
| C[C@@H](c1ccc(-n2cnc3c(N)ncnc32)cc1)N1CCc2nn(C)c(Cc3ccccc3)c2C1=O | binding, competition with immobilised ligand | 0.1 µM | 82 |
